Measured values taken from ChEMBL document CHEMBL1149778, “Synthesis of some novel 2,4-disubstituted thiazoles as possible antimicrobial agents” (2008).
Converted amounts (≈) assume the structure as drawn.

Key:
[1] = test system: Pseudomonas aeruginosa; assay: Antibacterial activity against Pseudomonas aeruginosa ATTC 27853 after 16 to 18 hrs by serial plate dilution method; type: functional; conditions: ATCC27853
Summary of the method: (§1)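 MIC by broth serial dilution: compound serially diluted in Mueller-Hinton broth, tubes adjusted to […] with phosphate buffer. Standardized bacterial suspension inoculated, incubated 16-18 h at 37 °C. MIC read as the lowest concentration with no visible growth.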

[2] = test system: Bacillus subtilis; assay: Antibacterial activity against Bacillus subtilis after 16 to 18 hrs by serial plate dilution method; type: functional; summary of the method: as §1
[3] = test system: Trichophyton mentagrophytes; assay: Antifungal activity against Trichophyton mentagrophytes by serial plate dilution method; type: functional
[4] = test system: Aspergillus fumigatus; assay: Antifungal activity against Aspergillus fumigatus NCIM No.902 assessed as zone of inhibition by serial plate dilution method; type: functional
Summary of the method: (§2)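 Sabouraud agar (peptone, D-glucose, agar; pH 5.7), 20 ml per dish, lawned with a saline spore suspension from a loopful of fungus. Excess decanted, plates dried 1 h at 37 °C. Wells punched and compounds in DMSO added, DMSO as control. Triplicate plates, 37 °C for 3-4 days; inhibition-zone diameter measured.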

[5] = test system: Talaromyces marneffei; assay: Antifungal activity against Penicillium marneffei assessed as zone of inhibition by serial plate dilution method; type: functional; summary of the method: as §2
[6] = test system: Bacillus subtilis; assay: Antibacterial activity against Bacillus subtilis assessed as zone of inhibition after 16 to 18 hrs by serial plate dilution method; type: functional
Summary of the method: (§3)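 Agar well diffusion: 20 ml agar per dish seeded with bacterial suspension, excess decanted, dishes held 1 h at 37 °C. Wells punched, compounds in DMSO added at their MIC levels, DMSO wells as control. Zone of inhibition measured.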

[7] = test system: Pseudomonas aeruginosa; assay: Antibacterial activity against Pseudomonas aeruginosa ATTC 27853 assessed as zone of inhibition after 16 to 18 hrs by serial plate dilution method; type: functional, ATCC27853; summary of the method: as §3
[8] = test system: Aspergillus flavus; assay: Antifungal activity against Aspergillus flavus NCIM No.524 by serial plate dilution method; type: functional
[9] = test system: Trichophyton mentagrophytes; assay: Antifungal activity against Trichophyton mentagrophytes assessed as zone of inhibition by serial plate dilution method; type: functional; summary of the method: as §2
[10] = test system: Staphylococcus aureus; assay: Antibacterial activity against Staphylococcus aureus ATTC 25923 assessed as zone of inhibition after 16 to 18 hrs by serial plate dilution method; type: functional; summary of the method: as §3
[11] = test system: Aspergillus flavus; assay: Antifungal activity against Aspergillus flavus NCIM No.524 assessed as zone of inhibition by serial plate dilution method; type: functional; summary of the method: as §2
[12] = test system: Staphylococcus aureus; assay: Antibacterial activity against Staphylococcus aureus ATTC 25923 after 16 to 18 hrs by serial plate dilution method; type: functional; summary of the method: as §1
[13] = test system: Escherichia coli; assay: Antibacterial activity against Escherichia coli ATTC 25922 assessed as zone of inhibition after 16 to 18 hrs by serial plate dilution method; type: functional, ATCC25922; summary of the method: as §3
[14] = test system: Escherichia coli; assay: Antibacterial activity against Escherichia coli ATTC 25922 after 16 to 18 hrs by serial plate dilution method; type: functional; conditions: ATCC25922; summary of the method: as §1
[15] = test system: Aspergillus fumigatus; assay: Antifungal activity against Aspergillus fumigatus NCIM No.902 by serial plate dilution method; type: functional
[16] = test system: Talaromyces marneffei; assay: Antifungal activity against Penicillium marneffei by serial plate dilution method; type: functional

| SMILES | MIC [1] | MIC [2] | MIC [3] | inhibition zone (IZ) [4] | inhibition zone (IZ) [5] | inhibition zone (IZ) [6] | inhibition zone (IZ) [7] | MIC [8] | inhibition zone (IZ) [9] | inhibition zone (IZ) [10] | inhibition zone (IZ) [11] | MIC [12] | inhibition zone (IZ) [13] | MIC [14] | MIC [15] | MIC [16] |
| --- | --- | --- | --- | --- | --- | --- | --- | --- | --- | --- | --- | --- | --- | --- | --- | --- |
| Clc1ccc(-c2csc(N/N=C/c3cc(Cl)cc(Cl)c3Cl)n2)cc1 | 25 µg/mL (≈ 59.9 µM) | 25 µg/mL (≈ 59.9 µM) | 12.5 µg/mL (≈ 30 µM) | 11 mm | 11 mm | <10 mm | <10 mm | 12.5 µg/mL (≈ 30 µM) | 11 mm | <10 mm | 11 mm | 25 µg/mL (≈ 59.9 µM) | 11 mm | 12.5 µg/mL (≈ 30 µM) | 12.5 µg/mL (≈ 30 µM) | 12.5 µg/mL (≈ 30 µM) |
| Clc1cc(Cl)c(Cl)c(/C=N/Nc2nc(-c3ccc(-c4ccccc4)cc3)cs2)c1 | 25 µg/mL (≈ 54.5 µM) | 6.25 µg/mL (≈ 13.6 µM) | 6.25 µg/mL (≈ 13.6 µM) | 16 mm | 16 mm | 16 mm | <10 mm | 6.25 µg/mL (≈ 13.6 µM) | 16 mm | 16 mm | 16 mm | 6.25 µg/mL (≈ 13.6 µM) | <10 mm | 25 µg/mL (≈ 54.5 µM) | 6.25 µg/mL (≈ 13.6 µM) | 6.25 µg/mL (≈ 13.6 µM) |
| COc1ccc(-c2csc(N/N=C/c3cc(Cl)cc(Cl)c3Cl)n2)cc1 | 25 µg/mL (≈ 60.6 µM) | 25 µg/mL (≈ 60.6 µM) | 12.5 µg/mL (≈ 30.3 µM) | <10 mm | <10 mm | <10 mm | <10 mm | 25 µg/mL (≈ 60.6 µM) | 11 mm | <10 mm | <10 mm | 25 µg/mL (≈ 60.6 µM) | <10 mm | 25 µg/mL (≈ 60.6 µM) | 25 µg/mL (≈ 60.6 µM) | 25 µg/mL (≈ 60.6 µM) |
| Clc1cc(Cl)c(Cl)c(/C=N/Nc2nc(-c3cccnc3)cs2)c1 | 12.5 µg/mL (≈ 32.6 µM) | 12.5 µg/mL (≈ 32.6 µM) | 6.25 µg/mL (≈ 16.3 µM) | 16 mm | 16 mm | 10 mm | 11 mm | 6.25 µg/mL (≈ 16.3 µM) | 16 mm | <10 mm | 16 mm | 25 µg/mL (≈ 65.2 µM) | 11 mm | 12.5 µg/mL (≈ 32.6 µM) | 6.25 µg/mL (≈ 16.3 µM) | 6.25 µg/mL (≈ 16.3 µM) |
